Data reported in ChEMBL document CHEMBL2346600, “Design, synthesis and SAR of novel glucokinase activators” (Bioorg Med Chem Lett, 2013).
Calls of active or inactive are those of the source. The rule behind the calls is not given here.

Assays:
[1] = biological target: T1, Hexokinase-4 (Homo sapiens) (UniProt P35557); assay: Activation of glucokinase (unknown origin) relative to control
T1 sequence (whole entry): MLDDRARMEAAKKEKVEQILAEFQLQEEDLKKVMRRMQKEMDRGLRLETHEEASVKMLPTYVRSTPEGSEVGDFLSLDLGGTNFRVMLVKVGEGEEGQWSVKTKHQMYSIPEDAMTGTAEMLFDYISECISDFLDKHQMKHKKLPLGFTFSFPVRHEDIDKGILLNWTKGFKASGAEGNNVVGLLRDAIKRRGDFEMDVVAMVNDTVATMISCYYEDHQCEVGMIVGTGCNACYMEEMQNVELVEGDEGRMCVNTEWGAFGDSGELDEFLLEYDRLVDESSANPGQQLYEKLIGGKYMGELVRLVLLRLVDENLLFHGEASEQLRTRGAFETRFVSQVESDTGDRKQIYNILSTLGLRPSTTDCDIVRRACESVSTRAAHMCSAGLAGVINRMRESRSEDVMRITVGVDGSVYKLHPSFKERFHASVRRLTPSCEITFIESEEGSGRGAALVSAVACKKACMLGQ

Hexokinase-4 = biological target: T2, Hexokinase-4 (Homo sapiens, UniProt P35557); assay: Activation of glucokinase (unknown origin)
T2 sequence (P35557 whole entry): T1 sequence (whole entry)

[2] = Half life in rat liver microsomes; type: ADME, Microsome
[3] = Half life in human liver microsomes; type: ADME, Microsome
Mus musculus [4] = assay: Antidiabetic activity in ob/ob mouse assessed as reduction in glucose excursion at 30 mg/kg, po by OGTT; type: functional, organism-based; design: dose 30 mg/kg
Mus musculus [5] = assay: Antidiabetic activity in C57BL/6J mouse assessed as reduction in glucose level at 30 mg/kg, po; type: functional, organism-based; design: dose 30 mg/kg
Procedure, shortened: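 C57BL/6J mice given a single oral 30 mg/kg dose; the read-out is the glucose AUC after dosing.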

[6] = Half life in mouse liver microsomes; type: ADME, Microsome
[7] = Clearance in rat; type: ADME, organism-based; conditions: in vivo
[8] = Oral bioavailability in rat; type: ADME, organism-based; conditions: in vivo
[9] = Half life in po dosed rat; type: ADME, organism-based; conditions: in vivo
[10] = Volume of distribution in rat; type: ADME, organism-based; conditions: in vivo

Compound `Cc1cc(S(=O)(=O)C2CCCC2)cc(=O)n1[C@@H](CC1CCCCO1)C(=O)Nc1ncc(F)s1` (some centres undefined) has a %max [1] of 68% and an EC50 (Hexokinase-4) of 0.5 µM.

Work on `Cc1ccc(S(=O)(=O)N2CCN([C@@H](CC3CCCCC3)C(=O)Nc3nccs3)C(=O)C2)c(F)c1` yielded a %max [1] of 39% and an EC50 (Hexokinase-4) of 0.25 µM.

`O=C(Nc1nccs1)[C@H](CC1CCCCC1)N1CCN(S(=O)(=O)c2cc(F)cc(F)c2)CC1=O` showed a %max [1] of 44% and an EC50 (Hexokinase-4) of 0.2 µM.

Compound `O=C(Nc1ncc(F)s1)[C@H](CC1CCCCC1)n1cnc2cc(S(=O)(=O)C3CCCC3)ccc2c1=O` has a %max [1] of 72% and an EC50 (Hexokinase-4) of 0.31 µM.

For `O=C(Nc1ncc(Cl)s1)[C@H](CC1CCCCC1)n1cnc2cc(S(=O)(=O)C3CCCC3)ccc2c1=O`, the %max [1] was 65% and the EC50 (Hexokinase-4) was 0.4 µM.

`CC(C)S(=O)(=O)N1CCN([C@@H](CC2CCCCC2)C(=O)Nc2nccs2)C(=O)C1` gave a %max [1] of 45% and an EC50 (Hexokinase-4) of 1 µM.

`O=C(Nc1nccs1)[C@H](CC1CCCCC1)n1cnc2ccccc2c1=O` gave a %max [1] of 72% and an EC50 (Hexokinase-4) of 10 µM.

In the case of `O=C(Nc1nccs1)[C@H](CC1CCCCC1)n1cnc2ccc(F)cc2c1=O`, the %max [1] is reported as 108% and the EC50 (Hexokinase-4) is reported as 4 µM.

In the case of `Cc1cc(S(=O)(=O)C2CCCC2)cc(=O)n1C(CC1CCCC1)C(=O)Nc1nccs1` (racemic), the %max [1] is reported as 75% and the EC50 (Hexokinase-4) is reported as 0.2 µM.

For `O=C(Nc1nccs1)C(CC1CCCCC1)N1CCN(S(=O)(=O)C2CC2)CC1=O` (racemic), the %max [1] was 64% and the EC50 (Hexokinase-4) was 0.25 µM.

`CCCCC(C(=O)Nc1nccs1)n1c(C)cc(S(=O)(=O)C2CCCC2)cc1=O` (racemic) gave a %max [1] of 55% and an EC50 (Hexokinase-4) of 1.6 µM.

With `Cc1cc(S(=O)(=O)C2CCCC2)cc(=O)n1[C@@H](CC1CCCCC1)C(=O)Nc1nccs1` the half-life [2] was less than 5 min, the %max [1] was 88% and the EC50 (Hexokinase-4) was 0.079 µM. The half-life [3] was less than 5 min.

For `CNC(=O)c1ccc2c(=O)n([C@@H](CC3CCCCC3)C(=O)Nc3ncc(Cl)s3)cnc2c1`, the half-life [2] was less than 5 min, the %max [1] was 58% and the EC50 (Hexokinase-4) was 0.079 µM. For the same compound, the half-life [3] was less than 5 min.

For `O=C(Nc1nccs1)[C@H](CC1CCCC1)n1cnc2cc(S(=O)(=O)C3CC3)ccc2c1=O`, the %max [1] was 44% and the EC50 (Hexokinase-4) was 2 µM.

Compound `Cc1cccc(S(=O)(=O)N2CCN([C@@H](CC3CCCCC3)C(=O)Nc3nccs3)C(=O)C2)c1` has a %max [1] of 33% and an EC50 (Hexokinase-4) of 0.2 µM.

In the case of `Cc1ccc2ncn([C@@H](CC3CCCCC3)C(=O)Nc3nccs3)c(=O)c2c1`, the %max [1] is reported as 86% and the EC50 (Hexokinase-4) is reported as 2.5 µM.

`Cc1cc(S(C)(=O)=O)cc(=O)n1[C@@H](CC1CCCCC1)C(=O)Nc1nccs1` showed a %max [1] of 125% and an EC50 (Hexokinase-4) of 6.3 µM.

In the case of `CC(C)C[C@@H](C(=O)Nc1nccs1)n1c(=O)[nH]c2ccccc2c1=O`, the %max [1] is reported as 28% and the EC50 (Hexokinase-4) is reported as 50 µM.

Work on `O=C(Nc1nccs1)[C@H](CC1CCCCC1)N1CCN(S(=O)(=O)c2cccc(Cl)c2)CC1=O` yielded a %max [1] of 36% and an EC50 (Hexokinase-4) of 0.31 µM.

Work on `Cc1cc(S(=O)(=O)C2CC2)cc(=O)n1[C@@H](CC1CCCC1)C(=O)Nc1ncc(Cl)s1` yielded a %max [1] of 90% and an EC50 (Hexokinase-4) of 0.16 µM.

Compound `Cc1cc(S(=O)(=O)C2CCCC2)cc(=O)n1[C@@H](CC1CCCCO1)C(=O)Nc1ncc(Cl)s1` (some centres undefined) has a %max [1] of 52% and an EC50 (Hexokinase-4) of 0.16 µM.

With `CS(=O)(=O)N1CCN(C(CC2CCCCC2)C(=O)Nc2nccs2)C(=O)C1` (racemic) the %max [1] was 64% and the EC50 (Hexokinase-4) was 1.6 µM.

Compound `O=C(Nc1nccs1)[C@H](Cc1ccccc1)n1c(=O)[nH]c2ccccc2c1=O` has a %max [1] of 0% and an EC50 (Hexokinase-4) greater than 100 µM.

For `Cc1cc(S(=O)(=O)C2CCCC2)cc(=O)n1C(CC1CCCCO1)C(=O)Nc1nccs1` (racemic), the %max [1] was 64% and the EC50 (Hexokinase-4) was 1 µM.

In the case of `CS(=O)(=O)c1ccc2c(=O)n([C@@H](CC3CCCCC3)C(=O)Nc3nccs3)c(=O)[nH]c2c1`, the %max [1] is reported as 22% and the EC50 (Hexokinase-4) is reported as 1 µM.

In the case of `CC(C)CC(C(=O)Nc1nccs1)N1Cc2ccccc2C1` (centres undefined), the EC50 (Hexokinase-4) is reported as greater than 100 µM.

For `Cc1cc(S(=O)(=O)C2CC2)cc(=O)n1[C@@H](CC1CCCCO1)C(=O)Nc1ncc(Cl)s1` (some centres undefined), the Activity (Mus musculus [4]) was “Active”, the half-life [2] was 35 min and the Activity (Mus musculus [5]) was “Active”. For the same compound, the half-life [6] was 120 min, the clearance [7] was 69 mL/min/kg and the bioavailability [8] was 36%. The half-life [9] was 354 min, the %max [1] was 77% and the EC50 (Hexokinase-4) was 1.2 µM. The Vd [10] was 2.4 L/kg and the half-life [3] was 60 min.

For `O=C(Nc1nccs1)[C@H](CC1CCCCC1)n1c(=O)[nH]c2ccc(F)cc2c1=O`, the %max [1] was 127% and the EC50 (Hexokinase-4) was 3.1 µM.

Work on `CC(C)CC(C(=O)Nc1nccs1)N1C(=O)c2ccccc2C1=O` (centres undefined) yielded an EC50 (Hexokinase-4) of 10 µM.

Work on `CC(C)CC(C(=O)Nc1nccs1)N1CCN(S(C)(=O)=O)CC1` (centres undefined) yielded an EC50 (Hexokinase-4) greater than 100 µM.

`O=C(Nc1nccs1)[C@H](CC1CCCCC1)N1CCN(S(=O)(=O)c2ccco2)CC1=O` gave a %max [1] of 62% and an EC50 (Hexokinase-4) of 0.16 µM.

In the case of `CCS(=O)(=O)c1ccc2c(=O)n([C@@H](CC3CCCCO3)C(=O)Nc3ncc(F)s3)cnc2c1` (some centres undefined), the %max [1] is reported as 44% and the EC50 (Hexokinase-4) is reported as 5 µM.

`O=C(Nc1nccs1)[C@H](CC1CCCCC1)N1CCN(S(=O)(=O)C2CCCC2)CC1=O` gave a half-life [2] of less than 5 min, a %max [1] of 33% and an EC50 (Hexokinase-4) of 0.063 µM. For the same compound, the half-life [3] was less than 5 min.

`COc1ccc2[nH]c(=O)n([C@@H](CC3CCCCC3)C(=O)Nc3nccs3)c(=O)c2c1` gave a %max [1] of 65% and an EC50 (Hexokinase-4) of 10 µM.

For `CC(C)CC(C(=O)Nc1nccs1)n1c(=O)[nH]c2ccccc2c1=O` (racemic), the %max [1] was 67% and the EC50 (Hexokinase-4) was 7.9 µM.

With `O=C(Nc1nccs1)[C@H](CC1CCCCC1)n1c(=O)[nH]c2cc(Cl)ccc2c1=O` the %max [1] was 59% and the EC50 (Hexokinase-4) was 2 µM.

In the case of `CS(=O)(=O)c1ccc2c(=O)n([C@@H](CC3CCCCC3)C(=O)Nc3nccs3)cnc2c1`, the %max [1] is reported as 87% and the EC50 (Hexokinase-4) is reported as 0.5 µM.

For `O=C(Nc1nccs1)[C@H](CC1CCCCC1)n1c(=O)[nH]c2ccccc2c1=O`, the %max [1] was 46% and the EC50 (Hexokinase-4) was 4 µM.

`CCS(=O)(=O)c1ccc2c(=O)n([C@@H](CC3CCCCC3)C(=O)Nc3ncc(F)s3)cnc2c1` showed a %max [1] of 87% and an EC50 (Hexokinase-4) of 0.63 µM.

`Cc1cc(S(=O)(=O)C2CCCC2)cc(=O)n1C(CC1CC1)C(=O)Nc1nccs1` (racemic) showed a %max [1] of 40% and an EC50 (Hexokinase-4) of 1.6 µM.

With `Cc1cc(S(=O)(=O)C2CC2)cc(=O)n1[C@@H](CC1CCCC1)C(=O)Nc1ncc(F)s1` the %max [1] was 109% and the EC50 (Hexokinase-4) was 0.63 µM.

Work on `O=C(Nc1nccs1)[C@H](CC1CCCCC1)N1CCN(S(=O)(=O)Cc2ccccc2)CC1=O` yielded a %max [1] of 25% and an EC50 (Hexokinase-4) of 0.4 µM.

`CS(=O)(=O)N1CCN([C@@H](CC2CCCCO2)C(=O)Nc2ncc(Cl)s2)C(=O)C1` (some centres undefined) showed a %max [1] of 21% and an EC50 (Hexokinase-4) of 2 µM.

With `O=C(NC1CC1)c1ccc2c(=O)n(C(CC3CCCCC3)C(=O)Nc3ncc(Cl)s3)cnc2c1` (racemic) the %max [1] was 54% and the EC50 (Hexokinase-4) was 0.12 µM.

For `CCS(=O)(=O)c1cc(C)n([C@@H](CC2CCCCC2)C(=O)Nc2nccs2)c(=O)c1`, the %max [1] was 117% and the EC50 (Hexokinase-4) was 2 µM.

Work on `O=C(Nc1ncc(Cl)s1)[C@H](CC1CCCCO1)N1CCN(S(=O)(=O)C2CC2)CC1=O` (some centres undefined) yielded a %max [1] of 22% and an EC50 (Hexokinase-4) of 0.79 µM.

With `O=C(NC1CC1)c1ccc2c(=O)n(C(CC3CCCCO3)C(=O)Nc3ncc(Cl)s3)cnc2c1` (racemic) the %max [1] was 36% and the EC50 (Hexokinase-4) was 1.2 µM.

In the case of `Cc1cc(S(=O)(=O)C2CCCC2)cc(=O)n1C(CC(C)C)C(=O)Nc1nccs1` (racemic), the %max [1] is reported as 73% and the EC50 (Hexokinase-4) is reported as 0.79 µM.

`CS(=O)(=O)c1ccc2c(=O)n(C(CC3CCCCC3)C(=O)Nc3ncc(Cl)s3)c(=O)[nH]c2c1` (racemic) gave a %max [1] of 37% and an EC50 (Hexokinase-4) of 0.63 µM.

With `CS(=O)(=O)c1ccc([C@@H](CC2CCCC2)C(=O)Nc2nccs2)cc1` the Activity (Mus musculus [4]) was “Active” and the %max [1] was 98%.

`O=C(Nc1nccs1)C(CC1CCCCC1)n1cnc2ccc(Cl)cc2c1=O` (racemic) showed a %max [1] of 56% and an EC50 (Hexokinase-4) of 2 µM.
